Test results from ChEMBL document CHEMBL1122944, “The histamine H2 receptor agonist impromidine: synthesis and structure-activity considerations” (J Med Chem, 1985).

Assays:
[1] = target: Histamine H2 receptor (Cavia porcellus) (UniProt P47747); test: Percent maximum response against histamine H2 receptor in guinea pig atrium was evaluated; type: tissue-based; settings: Cardiac atrium
How it was run: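 Isolated guinea pig atrium under 400-mg tension with propranolol (0.5 μM). Complete cumulative dose-response curves to histamine and test agonist, up to 781 μM, used to find the maximum response obtainable, expressed relative to histamine.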

[2] = target: Histamine H2 receptor (Cavia porcellus) (UniProt P47747); test: Agonistic activity against histamine H2 receptor in guinea pig atrium (potency relative to histamine =1); type: functional, tissue-based; settings: Cardiac atrium
How it was run: (§1)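 Isolated guinea pig atrium, muscle under 400-mg tension, propranolol (0.5 μM) present. Agonist tested up to 781 μM (0.1% histamine) by cumulative dose-response curves. Potency relative to histamine taken from concentrations giving 50% of maximal response; selected compounds by 2 + 2 Latin square parallel-line assay against histamine.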

[3] = target: T1, Histamine H2 receptor (Cavia porcellus, UniProt P47747); test: Antagonistic activity against H2 receptor in guinea pig.; type: functional; settings: read-out: pA2 (converted)
T1 sequence (P47747 whole entry): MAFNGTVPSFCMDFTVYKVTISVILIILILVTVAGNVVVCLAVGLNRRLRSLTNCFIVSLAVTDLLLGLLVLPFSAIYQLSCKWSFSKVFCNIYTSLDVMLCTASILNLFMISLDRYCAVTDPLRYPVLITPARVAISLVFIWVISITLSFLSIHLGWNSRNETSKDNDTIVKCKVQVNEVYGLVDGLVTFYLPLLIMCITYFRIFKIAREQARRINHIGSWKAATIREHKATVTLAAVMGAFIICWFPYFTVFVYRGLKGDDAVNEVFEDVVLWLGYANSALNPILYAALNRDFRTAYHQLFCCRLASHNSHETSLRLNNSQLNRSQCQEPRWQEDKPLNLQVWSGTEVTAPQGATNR

[4] = target: T1, Histamine H2 receptor; test: Antagonistic activity against H2 receptor in guinea pig was evaluated; type: functional; settings: read-out: pA2 (converted)
How it was run: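 Guinea pig atrium under 400-mg tension with propranolol (0.5 μM). Histamine concentrations giving half-maximal response measured with and without several antagonist concentrations (B). K_B = B/(x − 1), x being the concentration ratio; pA2 = −log K_B.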

[5] = target: Histamine H2 receptor (Cavia porcellus) (UniProt P47747); settings: Cardiac atrium
[6] = target: Histamine H2 receptor (Cavia porcellus) (UniProt P47747); test: Agonistic activity against histamine H2 receptor in guinea pig atrium(potency relative to histamine =1); type: functional, tissue-based; settings: Cardiac atrium; how it was run: as §1

Sequence of Histamine H2 receptor (Cavia porcellus) (P47747 whole entry): as above

Structure (SMILES) | Max response [1] [%] | Potency [2] | Kb [3] [µM] | also measured
Cc1[nH]cnc1CSCCNC(=N)NCCCc1c[nH]cn1 | 98.7 | 48.1 |  | 
C/N=C(\N)NCCCCc1c[nH]cn1 | 46 | 0.074 | 100 | 
CSC(=N)NCCCc1c[nH]cn1 | 23 | 0.1 | 25.1 | 
Cc1[nH]cnc1CSCCNC(=N)NCCSCc1nc[nH]c1C |  |  | 0.214 | 
CSC(=N)NCCSCc1[nH]cnc1C |  |  | 6.92 | 
C/N=C(\N)NCCSCc1c[nH]cn1 |  |  | 41.7 | 
N=C(NCCCCc1c[nH]cn1)NCCCc1c[nH]cn1 | 85.5 | 12.3 |  | 
Cc1[nH]cnc1CSCC/N=C(\N)NCCCCc1c[nH]cn1 | 20 | 0.83 | 1.15 | 
C/[S+]=C(/NCCCc1c[nH]cn1)NCCSCc1[nH]cnc1C |  |  |  | Kb [4]: 17.8 µM; Potency [5]: 0.01
C/N=C(\N)NCCSCc1[nH]cnc1C |  |  | 16.2 | 
Cc1[nH]cnc1CSCC/N=C(\NC#N)NCCCc1c[nH]cn1 |  |  | 0.575 | 
CC1=NN(c2ccc([N+](=O)[O-])cc2)C(=O)C1[N+](=O)[O-].N=C(NCCCc1c[nH]cn1)NCCCc1c[nH]cn1 | 100 | 4.83 |  | 
C/N=C(\N)NCCc1c[nH]cn1 | 62 |  | > 501 | Potency [6]: 0.01
N=C(NCCCc1c[nH]cn1)NCCSCc1c[nH]cn1 | 95 | 5.38 |  | 
CC1=NN(c2ccc([N+](=O)[O-])cc2)C(=O)C1[N+](=O)[O-].Cc1[nH]cnc1CSCC/N=C(\N)NCCc1c[nH]cn1 | 100 | 1.93 |  | 
Cc1nc[nH]c1CSCCNC(=O)NCCCc1cnc[nH]1 |  |  | 6.31 | 
CC1=NN(c2ccc([N+](=O)[O-])cc2)C(=O)C1[N+](=O)[O-].Cc1[nH]cnc1CSCC/N=C(\N)NCCCc1cn(C)cn1 | 11 | 0.007 | 1.58 | 
N=C(NCCCc1c[nH]cn1)NCCCc1nccs1 | 87 | 26.6 |  | 
Cc1nc[nH]c1CSCCNC(=S)NCCCc1cnc[nH]1 |  |  | 1.2 | 
C/N=C(\N)NCCCc1c[nH]cn1 | 62 | 0.2 | 12.6 | 
C/N=C(\N)NCCCc1nccs1 |  |  | 63.1 | 
N=C(NCCCc1c[nH]cn1)NCCSCc1nccs1 | 91 | 24.4 |  | 
Cc1[nH]cnc1CSCC/N=C(\N)SCCCc1c[nH]cn1 |  |  | 3.31 | 
CC1=NN(c2ccc([N+](=O)[O-])cc2)C(=O)C1[N+](=O)[O-].CN/C(=N\CCCc1c[nH]cn1)NCCSCc1[nH]cnc1C | 91 |  |  | Potency [6]: 0.062
